Converted amounts (≈) assume the structure as drawn.
Tests used:
Cavia porcellus [1] = species on record: Cavia porcellus; assay: Positive inotropic activity was assessed in spontaneously beating guinea pig atria; NA=Not active; assay type: functional, organism-based
Summary of the method: (§1)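 Guinea pig atria, spontaneously beating, in Ringer solution at 32 °C gassed with 95% O2/5% CO2. Isometric force recorded at 0.5–1 g initial tension after 30 min stabilization. Compounds in water or propylene glycol given cumulatively at 0.01–30 μg/mL, with 7 min contact per dose. EC50 for a 50% force increase taken graphically from the dose-response curve, in triplicate.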

Cavia porcellus [2] = species on record: Cavia porcellus; assay: Positive inotropic activity in spontaneously beating guinea pig atria; assay type: functional, organism-based; summary of the method: as §1
Felis catus = assay: Effective dose for lowering blood pressure in anesthetized cat when administered intravenously; assay type: functional; conditions: iv
Summary of the method: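 Cats of either sex, 3–4 kg, under ether induction and chloralose (70 mg/kg iv). Compounds in distilled water or propylene glycol were given iv via the femoral vein at 0.01–10 mg/kg. Fall in mean arterial pressure read 10 min post-dose. ED20 taken graphically from the log dose-response curve, with doses run in triplicate.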

EC50 (Cavia porcellus [1])	EC50 (Cavia porcellus [2]) [µg/mL]	Compound	ED20 (Felis catus) [mg/kg]
Not Active	–	C=C[C@@]1(C)CC(=O)[C@]2(O)C3(C)C(C(O)C(OC(=O)Cn4cc(C(=O)OCC)c(=O)c5ccc(C(F)(F)F)cc54)[C@@]2(C)O1)C(C)(C)CC[C@@H]3O (stereo partly drawn)	–
–	3 (≈ 5.1 µM)	C=C[C@@]1(C)CC(=O)[C@]2(O)C3(C)C(C(OC(=O)Cn4cnc5c4c(=O)n(C)c(=O)n5C)C(O)[C@@]2(C)O1)C(C)(C)CC[C@@H]3O (stereo partly drawn)	4.5
–	1.5	C=C[C@@]1(C)CC(=O)[C@]2(O)C3(C)C(C(OC(=O)CN4CCSCC4)C(O)[C@@]2(C)O1)C(C)(C)CC[C@@H]3O.Cl (stereo partly drawn)	5
–	1.2 (≈ 1.96 µM)	C=C[C@@]1(C)CC(=O)[C@]2(O)C3(C)C(C(OC(=O)CN4CCC(NC(=O)c5ccccc5)CC4)C(O)[C@@]2(C)O1)C(C)(C)CC[C@@H]3O (stereo partly drawn)	4
–	10	C=C[C@@]1(C)CC(=O)[C@]2(O)C3(C)C(C(OC(=O)CNCc4ccccc4)C(O)[C@@]2(C)O1)C(C)(C)CC[C@@H]3O.Cl (stereo partly drawn)	3.5
–	> 30	C=C[C@@]1(C)CC(=O)[C@]2(O)C3(C)C(C(OC(=O)CCCCN4CCCCC4)C(O)[C@@]2(C)O1)C(C)(C)CC[C@@H]3O.Cl (stereo partly drawn)	1
–	> 30	C=C[C@@]1(C)CC(=O)[C@]2(O)C3(C)C(C(OC(=O)CN4CCCC(C)C4)C(O)[C@@]2(C)O1)C(C)(C)CC[C@@H]3O.Cl (stereo partly drawn)	5.4
Not Active	–	C=C[C@@]1(C)CC(=O)[C@]2(O)C3(C)C(C(OC(=O)CCCN4CCCCC4)C(O)[C@@]2(C)O1)C(C)(C)CC[C@@H]3O.Cl (stereo partly drawn)	3
–	> 30	C=C[C@@]1(C)CC(=O)[C@]2(O)C3(C)C(C(OC(=O)C(C)N4CCOCC4)C(O)[C@@]2(C)O1)C(C)(C)CC[C@@H]3O.Cl (stereo partly drawn)	3
–	> 30	C=C[C@@]1(C)CC(=O)[C@]2(O)C3(C)C(C(O)C(OC(=O)CCN4C(=O)c5ccccc5C4=O)[C@@]2(C)O1)C(C)(C)CC[C@@H]3O (stereo partly drawn)	10
–	> 30	C=C[C@@]1(C)CC(=O)[C@]2(O)C3(C)C(C(O)C(OC(=O)CN4CCN(C)CC4)[C@@]2(C)O1)C(C)(C)CC[C@@H]3O.Cl (stereo partly drawn)	0.9
–	> 30	C=C[C@@]1(C)CC(=O)[C@]2(O)C3(C)C(C(O)C(OC(=O)C(C)N4CCCCC4)[C@@]2(C)O1)C(C)(C)CC[C@@H]3O (stereo partly drawn)	4.5
–	10	C=C[C@@]1(C)CC(=O)[C@]2(O)C3(C)C(C(O)C(OC(=O)CN(CC)CC)[C@@]2(C)O1)C(C)(C)CC[C@@H]3O.Cl (stereo partly drawn)	2
Not Active	–	C=C[C@@]1(C)CC(=O)[C@]2(O)C3(C)C(C(O)C(OC(=O)CCCn4cnc5c4c(=O)n(C)c(=O)n5C)[C@@]2(C)O1)C(C)(C)CC[C@@H]3O (stereo partly drawn)	3
–	> 30	C=C[C@@]1(C)CC(=O)[C@]2(O)C3(C)C(C(O)C(OC(=O)CNC(C)(C)C)[C@@]2(C)O1)C(C)(C)CC[C@@H]3O.Cl (stereo partly drawn)	1
Not Active	–	C=C[C@@]1(C)CC(=O)[C@]2(O)C3(C)C(C(O)C(OC(=O)CCCCCCCCCCCN4CCOCC4)[C@@]2(C)O1)C(C)(C)CC[C@@H]3O.Cl (stereo partly drawn)	1.6
–	> 30	C=C[C@@]1(C)CC(=O)[C@]2(O)C3(C)C(C(O)C(OC(=O)CN4CCC(C)CC4)[C@@]2(C)O1)C(C)(C)CC[C@@H]3O.Cl (stereo partly drawn)	10
–	3 (≈ 5.12 µM)	C=C[C@@]1(C)CC(=O)[C@]2(O)C3(C)C(C(OC(=O)CN4CCC(O)(c5ccccc5)CC4)C(O)[C@@]2(C)O1)C(C)(C)CC[C@@H]3O (stereo partly drawn)	5
–	1.9	C=C[C@@]1(C)CC(=O)[C@]2(O)C3(C)C(C(OC(=O)CN4CCCCCC4)C(O)[C@@]2(C)O1)C(C)(C)CC[C@@H]3O.Cl (stereo partly drawn)	1
Not Active	–	C=C[C@@]1(C)CC(=O)[C@]2(O)C3(C)C(C(OC(=O)CN(C)C4CCCCC4)C(O)[C@@]2(C)O1)C(C)(C)CC[C@@H]3O.ClC(Cl)Cl (stereo partly drawn)	3.5
Not Active	–	C=C[C@@]1(C)CC(=O)[C@]2(O)C3(C)C(C(O)C(OC(=O)C(C)Nc4ccccc4)[C@@]2(C)O1)C(C)(C)CC[C@@H]3O (stereo partly drawn)	3
–	1.8	C=C[C@@]1(C)CC(=O)[C@]2(O)C3(C)C(C(O)C(OC(=O)CN4CCCC4)[C@@]2(C)O1)C(C)(C)CC[C@@H]3O.Cl (stereo partly drawn)	4
–	3	C=C[C@@]1(C)CC(=O)[C@]2(O)C3(C)C(C(OC(=O)CN4CCCC4)C(O)[C@@]2(C)O1)C(C)(C)CC[C@@H]3O.Cl (stereo partly drawn)	1
Not Active	–	C=C[C@@]1(C)CC(=O)[C@]2(O)C3(C)C(C(OC(=O)CCCN4CCOCC4)C(O)[C@@]2(C)O1)C(C)(C)CC[C@@H]3O.Cl (stereo partly drawn)	2
–	> 30	C=C[C@@]1(C)CC(=O)[C@]2(O)C3(C)C(C(O)C(OC(=O)Cn4nnc5ccccc54)[C@@]2(C)O1)C(C)(C)CC[C@@H]3O (stereo partly drawn)	3
–	30	C=C[C@@]1(C)CC(=O)[C@]2(O)C3(C)C(C(OC(=O)CN4CCN(C)CC4)C(O)[C@@]2(C)O1)C(C)(C)CC[C@@H]3O.Cl (stereo partly drawn)	1.3

EC50 (Cavia porcellus [1])	EC50 (Cavia porcellus [2]) [µg/mL]	Compound	ED20 (Felis catus) [mg/kg]
–	> 30	C=C[C@@]1(C)CC(=O)[C@]2(O)C3(C)C(C(O)C(OC(=O)CCCN4CCCCC4)[C@@]2(C)O1)C(C)(C)CC[C@@H]3O.Cl (stereo partly drawn)	0.3
–	–	Nc1cc(N2CCCCC2)nc(N)[n+]1[O-] [MINOXIDIL]	0.9
–	0.2	C=C[C@@]1(C)CC(=O)[C@]2(O)C3(C)C(C(OC(=O)CCN4CCN(C)CC4)C(O)[C@@]2(C)O1)C(C)(C)CC[C@@H]3O.Cl (stereo partly drawn)	1.4
Not Active	–	C=C[C@@]1(C)CC(=O)[C@]2(O)C3(C)C(C(O)C(OC(=O)Cn4cnc5ccccc54)[C@@]2(C)O1)C(C)(C)CC[C@@H]3O (stereo partly drawn)	10
Not Active	–	C=C[C@@]1(C)CC(=O)[C@]2(O)C3(C)C(C(O)C(OC(=O)C(C)N4CCN(C)CC4)[C@@]2(C)O1)C(C)(C)CC[C@@H]3O.Cl (stereo partly drawn)	10
–	> 10	C=C[C@@]1(C)CC(=O)[C@]2(O)C3(C)C(C(O)C(OC(=O)CNc4ccccc4)[C@@]2(C)O1)C(C)(C)CC[C@@H]3O (stereo partly drawn)	2
–	> 30	C=C[C@@]1(C)CC(=O)[C@]2(O)C3(C)C(C(O)C(OC(=O)CN4CCCCC4)[C@@]2(C)O1)C(C)(C)CC[C@@H]3O.Cl (stereo partly drawn)	10
–	> 30	C=C[C@@]1(C)CC(=O)[C@]2(O)C3(C)C(C(O)C(OC(=O)CN4CCSCC4)[C@@]2(C)O1)C(C)(C)CC[C@@H]3O.Cl (stereo partly drawn)	3
Not Active	–	C=C[C@@]1(C)CC(=O)[C@]2(O)C3(C)C(C(O)C(OC(=O)CN4CCC(NC(=O)c5ccccc5)CC4)[C@@]2(C)O1)C(C)(C)CC[C@@H]3O (stereo partly drawn)	3
Not Active	–	C=C[C@@]1(C)CC(=O)[C@]2(O)C3(C)C(C(OC(=O)C(C)Nc4ccccc4)C(O)[C@@]2(C)O1)C(C)(C)CC[C@@H]3O.Cl (stereo partly drawn)	6.2
Not Active	–	C=C[C@@]1(C)CC(=O)[C@]2(O)C3(C)C(C(O)C(OC(=O)CCN4CCOCC4)[C@@]2(C)O1)C(C)(C)CC[C@@H]3O.Cl (stereo partly drawn)	–
–	0.9 (≈ 1.49 µM)	C=C[C@@]1(C)CC(=O)[C@]2(O)C3(C)C(C(O)C(OC(=O)C(C)n4cnc5c4c(=O)n(C)c(=O)n5C)[C@@]2(C)O1)C(C)(C)CC[C@@H]3O (stereo partly drawn)	5
–	2 (≈ 3.02 µM)	C=C[C@@]1(C)CC(=O)[C@]2(O)C3(C)C(C(O)C(OC(=O)Cn4c(=O)c5c(ncn5COCCOC)n(C)c4=O)[C@@]2(C)O1)C(C)(C)CC[C@@H]3O (stereo partly drawn)	6
–	> 30	C=C[C@@]1(C)CC(=O)[C@]2(O)C3(C)C(C(O)C(OC(=O)CN4CCCC(C)C4)[C@@]2(C)O1)C(C)(C)CC[C@@H]3O.Cl (stereo partly drawn)	10
Not Active	–	C=C[C@@]1(C)CC(=O)[C@]2(O)C3(C)C(C(O)C(OC(=O)CCCN4CCN(C)CC4)[C@@]2(C)O1)C(C)(C)CC[C@@H]3O.Cl (stereo partly drawn)	0.8
–	0.3 (≈ 0.995 µM)	CC(CCc1ccc(O)cc1)NCCc1ccc(O)c(O)c1 (stereo not drawn) [DOBUTAMINE]	–
–	10	C=C[C@@]1(C)CC(=O)[C@]2(O)C3(C)C(C(O)C(OC(=O)CCCN4CCOCC4)[C@@]2(C)O1)C(C)(C)CC[C@@H]3O.Cl (stereo partly drawn)	1.8
Not Active	–	C=C[C@@]1(C)CC(=O)[C@]2(O)C3(C)C(C(OC(=O)C(C)N4CCCCC4)C(O)[C@@]2(C)O1)C(C)(C)CC[C@@H]3O.Cl (stereo partly drawn)	1
–	> 30	C=C[C@@]1(C)CC(=O)[C@]2(O)C3(C)C(C(O)C(OC(=O)CN4CCC(O)CC4)[C@@]2(C)O1)C(C)(C)CC[C@@H]3O.Cl (stereo partly drawn)	3
–	0.74 (≈ 1.26 µM)	C=C[C@@]1(C)CC(=O)[C@]2(O)C3(C)C(C(O)C(OC(=O)Cn4cnc5c4c(=O)n(C)c(=O)n5C)[C@@]2(C)O1)C(C)(C)CC[C@@H]3O (stereo partly drawn)	3
–	30	C=C[C@@]1(C)CC(=O)[C@]2(O)C3(C)C(C(O)C(OC(=O)CCCCN4CCCCC4)[C@@]2(C)O1)C(C)(C)CC[C@@H]3O.Cl (stereo partly drawn)	1
–	1	C=C[C@@]1(C)CC(=O)[C@]2(O)C3(C)C(C(O)C(OC(=O)CCN4CCCCC4)[C@@]2(C)O1)C(C)(C)CC[C@@H]3O.Cl (stereo partly drawn)	–
Not Active	–	C=C[C@@]1(C)CC(=O)[C@]2(O)C3(C)C(C(O)C(OC(=O)CN(C)C4CCCCC4)[C@@]2(C)O1)C(C)(C)CC[C@@H]3O (stereo partly drawn)	10
Not Active	–	C=C[C@@]1(C)CC(=O)[C@]2(O)C3(C)C(C(OC(=O)C(C)N4CCN(C)CC4)C(O)[C@@]2(C)O1)C(C)(C)CC[C@@H]3O.Cl (stereo partly drawn)	3
–	3	C=C[C@@]1(C)CC(=O)[C@]2(O)C3(C)C(C(O)C(OC(=O)C(C)(C)N4CCOCC4)[C@@]2(C)O1)C(C)(C)CC[C@@H]3O.Cl (stereo partly drawn)	1.8
Not Active	–	C=C[C@@]1(C)CC(=O)[C@]2(O)C3(C)C(C(O)C(OC(=O)CCN4CCN(C)CC4)[C@@]2(C)O1)C(C)(C)CC[C@@H]3O.Cl (stereo partly drawn)	–

Source: ChEMBL document CHEMBL1123969, “Cardiovascular effects of new water-soluble derivatives of forskolin” (J Med Chem, 1988)
